OXTR agonist – human OXTR agonists, primary screen, fluorescence, CHO-OTR cells, Fluo-8 calcium | actives 0.32% (n = 320,000) | AID 2435, 2010 | activation, % at 3 µM | Fluo-8 calcium fluorescence; normalized: DMSO 0%, oxytocin 100%;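 active = activation above the mean of all tested compounds plus 3 SD, cutoff set per screening run, cut at about 20% in these data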;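 also: peak over basal fluorescence ratio from a 100 s FLIPR kinetic read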
TAAR1 antagonist – human TAAR1 antagonists, primary screen, Fluo-8 calcium fluorescence, CHO RD-HGA16 cells; Trace amine-associated receptor 1 (Homo sapiens), Q96RJ0; antagonist; actives 1.5% (n = 360,000); AID 624466, 2012; inhibition, % at 3 µM;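 active = inhibition above a per-plate cutoff, the mean inhibition of test compounds on that plate plus 3 SD, cut at about 49% in these data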;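 also: 0% = DMSO plus EC80 beta-PEA response and 100% = DMSO alone without agonist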
Target sequence (Q96RJ0 whole entry, looked up): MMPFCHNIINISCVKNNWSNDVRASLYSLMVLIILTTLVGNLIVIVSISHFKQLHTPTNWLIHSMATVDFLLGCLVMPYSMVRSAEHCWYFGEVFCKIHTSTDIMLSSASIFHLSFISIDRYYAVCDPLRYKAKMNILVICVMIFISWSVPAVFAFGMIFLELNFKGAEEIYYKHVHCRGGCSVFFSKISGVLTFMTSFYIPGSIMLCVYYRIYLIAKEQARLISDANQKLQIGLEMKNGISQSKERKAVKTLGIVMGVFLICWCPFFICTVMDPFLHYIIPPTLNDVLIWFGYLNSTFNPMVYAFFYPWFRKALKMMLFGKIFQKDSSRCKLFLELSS
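test system = CHO RD-HGA16 cells bearing hTAAR1 | replication = singlicate | controls = DMSO-only wells and EC80 β-PEA-stimulated wells | reagent = EC80 β-phenethylamine stimulus | read-out basis = percent inhibition of PEA-evoked calcium signal, max/basal emission ratio | schedule = seeding 17-24 h prior, 75-min 37 °C, 30-min RT dye loading | signal = kinetic Fluo-8 calcium fluorescence measurement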
V1aR counter – agonists of human V1a receptor, primary screen, counter-screen for OXTR agonist project, fluorescence, CHO-V1R cells. actives 0.25% (n = 320,000). AID 2797, 2010. Fluo-8 calcium fluorescence, agonist mode; 0% DMSO, 100% 3 nM vasopressin. activation, % at 3 µM;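 active = activation above the mean activation of all tested compounds plus 3 SD, per screening run, cut at about 20% in these data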;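 also: signal is peak over basal fluorescence ratio across a 100 second FLIPR read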
Target sequence (P37288 whole entry, looked up): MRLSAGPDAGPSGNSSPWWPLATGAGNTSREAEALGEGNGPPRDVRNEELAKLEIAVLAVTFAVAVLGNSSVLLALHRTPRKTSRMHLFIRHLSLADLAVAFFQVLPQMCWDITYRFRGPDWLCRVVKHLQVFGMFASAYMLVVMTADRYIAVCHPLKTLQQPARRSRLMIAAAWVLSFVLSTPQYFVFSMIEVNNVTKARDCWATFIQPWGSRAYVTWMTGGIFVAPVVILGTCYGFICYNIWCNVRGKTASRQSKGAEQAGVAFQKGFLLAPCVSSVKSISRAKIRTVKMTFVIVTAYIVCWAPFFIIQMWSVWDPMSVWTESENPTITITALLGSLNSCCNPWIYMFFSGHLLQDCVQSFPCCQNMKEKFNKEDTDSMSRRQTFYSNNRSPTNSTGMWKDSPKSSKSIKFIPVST
OXTR potentiator – human OXTR potentiators, primary screen, fluorescence, CHO-OTR cells, Fluo-8 calcium; Oxytocin receptor (Homo sapiens), P30559; Fluo-8 calcium fluorescence, potentiator mode; 0% = oxytocin EC15, 100% = EC100; activation, % at 3 µM; actives 0.061% (n = 320,000);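 active = activation above that plate's cutoff, the mean activation of tested compounds plus 3 SD, cut at about 6.6% in these data, passing the limit was not always enough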;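 also: 100% uses oxytocin at 75 nM as the full agonist control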
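Assay system: CHO cell line stably expressing human OTR. Reagent: EC15 oxytocin agonist. Dosing: single dose, 3.0 µM nominal final compound concentration. Timing: compound 6 min at room temperature before oxytocin, 100 s read. Signal: kinetic Fluo-8 calcium fluorescence. Controls: oxytocin EC15 low and EC100 high.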
TAAR1 agonist – human TAAR1 agonists, primary screen, Fluo-8 calcium fluorescence, CHO RD-HGA16 cells; vehicle wells 0%, saturating PEA agonist 100%; Trace amine-associated receptor 1 (Homo sapiens), Q96RJ0; actives 0.99% (n = 360,000); AID 624467, 2012; activation, % at 3 µM;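 active = activation above the mean activation of all test compounds in the run plus 3 SD, cut at about 38% in these data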
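System: CHO-derived RD-HGA16 cells with stable Gα16 and human TAAR1 / Times: 17-24 h plating, Fluo-8 75 min 37 °C, 30 min RT / Technique: calcium-sensitive Fluo-8 signal, excitation 470-495, emission 515-575 nm / Measure: % activation relative to PEA EC100 response / Benchmarks: DMSO and PEA EC100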
TAAR1 ag confirm – human TAAR1 agonists, retest of hits, confirmation, Fluo-8 calcium fluorescence, CHO RD-HGA16 cells; shares compounds with TAAR1 agonist; scaled: DMSO 0%, maximal phenethylamine 100%; activation, % at 3 µM; actives 82% (n = 2,400);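 active = activation above a cutoff set at the run's mean compound activation plus 3 SD, cut at about 39% in these data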
Ga16 ag counter – nonselective calcium mobilization agonists, CHO-Ga16 cells, counter-screen for hTAAR1 agonist project, cell-based, fluorescence, CHO-Ga16 parental line. actives 50% (n = 2,400). Fluo-8 calcium fluorescence; normalized to maximal ATP response, DMSO zero. activation, % at 3 µM. AID 651787, 2012. shares compounds with TAAR1 agonist;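 active = activation above the run cutoff, the mean activation over all tested wells plus 3 SD, cut at about 12% in these data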;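 also: 0% = DMSO wells and 100% = maximal ATP response on the peak over basal ratio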
TAAR1 desensitize – TAAR1 desensitization by agonist hits, confirmation, counter-screen for TAAR1 agonist project, cell-based, fluorescence, tachyphylaxis; shares compounds with TAAR1 agonist; CHO RD-HGA16 hTAAR1, Fluo-8 calcium, beta-PEA response inhibition; inhibition, % at 3 µM; actives 46% (n = 2,400);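 active = inhibition above the run cutoff, the mean inhibition of all test compounds plus 3 SD, cut at about 49% in these data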;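 also: beta-PEA stimulus applied at its EC80; loss of beta-PEA calcium signal after compound pretreatment read as receptor desensitization; 0% = DMSO with beta-PEA at EC80 and 100% = DMSO alone without agonist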
Ga16 antag count – inhibition of ATP-evoked calcium response in CHO-Ga16 cells, counter-screen for TAAR1 agonist project, cell-based, fluorescence | shares compounds with TAAR1 agonist | CHO-Ga16 ATP-induced calcium, Fluo-8 fluorescence | AID 651952, 2012 | inhibition, % at 3 µM | actives 39% (n = 2,400);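 active = inhibition above the plate's mean compound inhibition plus 3 SD, computed per plate, cut at about 22% in these data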;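 also: 0% = EC80 ATP with DMSO and 100% = DMSO wells without ATP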
Active calls of the source: *; . = not tested or not shown. A selection: hits, their analogues and other compounds. The true share with any hit is near 2.3%.

SMILES	OXTR agonist	TAAR1 antagonist	V1aR counter	OXTR potentiator	TAAR1 agonist	TAAR1 ag confirm	Ga16 ag counter	TAAR1 desensitize	Ga16 antag count
CC(Sc1nnnn1C)C(=O)Nc1ncc(Cl)cc1Cl (centres undefined)	1.0	9.7	0.0	-3.0	0.6	.	.	.	.
COc1ccc(CCNc2nc(C)nc3c2nnn3Cc2ccccc2)cc1	-1.3	-21.2	0.3	-3.5	2.1	.	.	.	.
O=C(CSc1nnnn1C1CCCCC1)Nc1ccccc1F	-0.7	13.3	2.4	-15.0	-0.9	.	.	.	.
CN(C)CC(C(=O)c1ccccc1)c1ccccc1 (centres undefined)	-2.3	9.9	-1.3	-9.6	1.1	.	.	.	.
O=C(NCCCNC(=O)c1ccco1)c1ccc(F)cc1	0.3	-12.7	0.8	-4.4	0.7	.	.	.	.
N/C(Cc1cccc2ccccc12)=N\OC(=O)Cc1cccs1	-2.7	25.8	-1.3	-1.3	60.6*	73.6*	0.6	24.1	2.5
CCCOc1ccc2oc(=O)c3c(c2c1)CCCN3C(=O)CN1CCc2ccccc2C1	-2.2	2.6	-0.3	-1.9	72.7*	53.7*	-0.7	12.7	10.6
Cc1ccc(C(=O)Nc2ccc(Br)cc2)cc1S(=O)(=O)Nc1ccccn1	2.2	-0.3	1.7	2.1	66.0*	9.6	5.2	6.2	14.6
c1ccc(CCn2nnnc2C(c2cccs2)N2CCN(Cc3ccc4c(c3)OCO4)CC2)cc1 (centres undefined)	-1.1	73.2*	0.1	-2.5	85.1*	95.5*	0.6	88.6*	2.9
CCCOc1ccc(C(=O)NC(=S)NNC(=O)c2c(-c3ccccc3)noc2C)cc1	93.2*	107.7*	106.0*	-19.3	176.1*	140.7*	108.5*	101.3*	94.0*
COc1ccc(C(=O)Nc2ccc(N3CCOCC3)cc2)cc1S(=O)(=O)N1CCOCC1	.	-20.0	.	.	0.8	.	.	.	.
CN(CCc1ccccc1)C(=O)c1ccc(NC(=O)Cc2cccc(NC(=O)C3CCN(S(=O)(=O)c4cccc([N+](=O)[O-])c4)CC3)c2)cc1	.	11.9	.	.	43.2*	66.0*	1.6	19.8	7.9
c1ccc(N/N=C(\Cc2ncc[nH]2)c2ccccc2)cc1	-0.5	.	-0.6	-4.5	.	.	3.9	.	9.4
O=C(Nc1ccccc1)OCCCCOC(=O)Nc1ccccc1	.	34.5	.	.	53.8*	15.3	13.8*	12.0	10.4
CCCCn1nnnc1C(c1ccccc1)N1CCN(c2ccc(C(F)(F)F)cn2)CC1 (centres undefined)	.	11.7	.	.	3.0	.	.	.	.
Oc1ccc(Nc2nc(N3CCCC3)c3ccccc3n2)cc1	-1.6	84.5*	-0.6	-9.5	84.0*	91.4*	-0.8	94.8*	0.6
Cc1c(CN2CCCC(C)C2)c(O)n(CCO)c(=O)c1C#N (centres undefined)	0.8	.	0.0	-1.3	.	.	1.2	.	7.9
COC(=O)C1=C(C)N(Cc2cccc(C(F)(F)F)c2)C(=NCc2cc(OC)c(OC)c(OC)c2)NC1c1ccc(F)cc1 (centres undefined)	.	51.9*	.	.	59.8*	23.2	15.9*	17.0	29.6*
CC(=O)Nc1ccc(CN(C)c2c(C)nc3ccc(C(=O)NCCc4ccccn4)cn23)cc1	.	-3.5	.	.	2.3	.	.	.	.
Cc1ccc2c(c1)N(CC(=O)NCC(C)c1ccccc1)C(=O)c1cccnc1O2 (centres undefined)	-2.1	47.2	-0.7	-6.3	55.8*	74.1*	2.5	49.8*	10.3
COc1cccc(C(=O)N[C@H](C(=O)N2CCC[C@H]2C(=O)NCCc2ccccc2Cl)c2ccccc2)c1	.	52.2*	.	.	56.3*	91.3*	2.8	83.9*	17.1
NC(N)=N/N=C/c1ccc(OCc2ccccc2Cl)cc1	1.7	-10.8	1.7	-2.0	49.8*	86.7*	54.6*	70.5*	60.6*
COc1cc(C(C)=O)ccc1OCC(=O)Nc1cc(C)on1	1.8	9.2	0.1	-0.6	3.2	.	.	.	.
COc1cccc(OCCCN2CCC(C(O)(c3ccccc3)c3ccccc3)CC2)c1	.	36.6	.	.	42.2*	22.6	12.9*	12.7	25.9*
NC[C@@H]1O[C@H](C23CC4CC(CC(C4)C2)C3)Cc2c1ccc(O)c2O	1.1	71.1*	6.5	-12.9	67.9*	108.8*	12.8*	88.2*	28.8*
SMILES	OXTR agonist	TAAR1 antagonist	V1aR counter	OXTR potentiator	TAAR1 agonist	TAAR1 ag confirm	Ga16 ag counter	TAAR1 desensitize	Ga16 antag count
CC(/C=N/NC(=O)COc1ccccc1C)=N\NC(=O)COc1ccccc1C	0.0	-0.6	-0.2	-6.5	2.6	.	.	.	.
O=C(CN1CCOCC1)NNc1nc(-c2ccccc2)c2cc(Br)ccc2n1	0.1	19.2	-0.9	5.2	6.5	.	.	.	.
Cc1cc(C2=NNC(=NCCc3ccccc3)SC2)c(C)n1-c1c(C)n(C)n(-c2ccccc2)c1=O	0.6	21.3	0.8	-4.0	70.4*	92.6*	2.2	61.9*	2.4
C/C(=N\NC(=O)c1nnn(-c2nonc2N)c1-c1ccc2c(c1)OCO2)c1ccccc1	10.4	2.7	4.5	-7.7	60.2*	96.1*	46.4*	22.3	13.1
COc1ccc2c(c1)[C@@]1(OCCC=C[C@H]1C)C(=O)N2Cc1ccc(Br)cc1	.	15.2	.	.	2.0	.	.	.	.
O=C(CSc1nc2ccccc2c(=O)n1Cc1ccccc1)NCc1ccco1	9.3	79.3*	-0.4	-10.3	75.1*	78.2*	47.5*	65.0*	38.3*
CSC(=Cc1ccc(C(=O)c2ccc(C)cc2)n1C)S(C)=O (centres undefined)	.	4.0	.	.	3.2	.	.	.	.
CCC(=O)N(CC)c1nc(-c2ccc(OC)cc2)cs1	4.8	70.3*	1.8	-6.4	69.8*	43.5*	44.1*	58.1*	46.5*
NC(N)=N/N=C/c1ccccc1	-0.1	88.6*	0.8	-2.6	63.5*	91.5*	4.7	93.5*	7.0
Cc1cc(S(=O)(=O)Nc2cccc(Cl)c2)c(C)s1	-1.9	11.8	-0.7	-10.2	40.2*	60.1*	10.0	16.9	11.6
COc1ccc(OC)c(-c2csc(NC(=O)C3COc4ccccc4O3)n2)c1 (centres undefined)	-0.9	41.3	0.3	0.2	0.1	.	.	.	.

Source: PubChem BioAssay
